Key:
[1] = biological target: 5-hydroxytryptamine receptor 4 (Rattus norvegicus, UniProt Q62758); assay: In vitro affinity at serotonergic 5-hydroxytryptamine 4 receptor by radioligand binding assay using [3H]GR-113808 in rat striatum membranes.; format: cell membranes
[2] = biological target: T1, Serotonin 3 (5-HT3) receptor (Rattus norvegicus, UniProt P35563+Q9JJ16); assay: Compound was evaluated for its in vitro affinity at serotonergic 5-hydroxytryptamine 3 receptor by radioligand binding assay, using [3H]-LY 278584 in rat cerebral cortex membranes.; format: cell membranes
T1 sequence (P35563 whole entry): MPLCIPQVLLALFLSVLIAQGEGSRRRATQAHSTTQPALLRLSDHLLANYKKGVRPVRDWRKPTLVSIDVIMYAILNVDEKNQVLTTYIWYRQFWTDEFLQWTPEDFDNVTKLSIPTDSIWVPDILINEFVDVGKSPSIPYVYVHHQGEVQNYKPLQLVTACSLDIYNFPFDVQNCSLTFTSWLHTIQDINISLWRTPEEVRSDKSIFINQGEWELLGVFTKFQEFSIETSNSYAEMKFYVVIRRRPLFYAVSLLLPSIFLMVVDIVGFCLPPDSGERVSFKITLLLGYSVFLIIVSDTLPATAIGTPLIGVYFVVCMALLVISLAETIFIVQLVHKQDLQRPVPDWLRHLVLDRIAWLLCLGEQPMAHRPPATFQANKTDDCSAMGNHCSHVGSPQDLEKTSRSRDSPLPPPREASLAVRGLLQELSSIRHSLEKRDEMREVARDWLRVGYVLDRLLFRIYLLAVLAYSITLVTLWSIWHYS
T1 sequence (Q9JJ16 whole entry): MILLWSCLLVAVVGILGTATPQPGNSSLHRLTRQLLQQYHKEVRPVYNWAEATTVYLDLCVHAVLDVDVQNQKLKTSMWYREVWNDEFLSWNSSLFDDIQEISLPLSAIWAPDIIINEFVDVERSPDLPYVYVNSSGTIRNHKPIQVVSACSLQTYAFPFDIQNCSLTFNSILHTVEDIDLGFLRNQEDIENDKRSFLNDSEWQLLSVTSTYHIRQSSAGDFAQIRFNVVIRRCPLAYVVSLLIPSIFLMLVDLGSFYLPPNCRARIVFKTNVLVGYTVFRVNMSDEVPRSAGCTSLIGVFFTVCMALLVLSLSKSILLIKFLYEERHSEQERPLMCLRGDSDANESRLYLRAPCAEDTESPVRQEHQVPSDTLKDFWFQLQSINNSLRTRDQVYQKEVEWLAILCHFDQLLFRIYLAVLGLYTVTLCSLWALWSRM

[3] = biological target: T1, Serotonin 3 (5-HT3) receptor; assay: In vitro affinity at serotonergic 5-hydroxytryptamine 3 receptor by radioligand binding assay, using [3H]-LY 278584 in rat cerebral cortex membranes.; format: cell membranes
How it was run: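 Rat cerebral cortex membranes prepared in 0.32 M sucrose, then washed in 50 mM Tris-HCl pH 7.4 and preincubated at 37 °C for 10 min. About 2 mg/mL protein incubated 30 min at 25 °C with 0.7 nM [3H]LY 278584 and six competitor concentrations. Buffer contained pargyline, ascorbate and CaCl2. Nonspecific binding defined with 10 μM 5-HT. Triplicates, filtration, scintillation counting. Ki from IC50 via Cheng–Prusoff, means of 2–4 assays.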

Cavia porcellus [4] = organism: Cavia porcellus; assay: Single-point analysis using 5(10e-9) M concentration of the antagonist (pA2= -log([B]/concentration ratio-1); [B] =concentration of the antagonist); format: functional; conditions: read-out: pA2 (converted)
How it was run: (§1)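 Ileal strip preparation with methysergide 10^-6 M present. Paired noncumulative 5-HT curves are run, with the antagonist at 5×10^-9 M added 30 min before the second curve. The concentration ratio is taken at the 5-HT level giving 50% of the control maximum in the ≥10^-6 M phase. Single-point pA2 = −log([B]/(CR−1)) (Furchgott).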

Cavia porcellus [5] = organism: Cavia porcellus; assay: Single-point analysis using 5(10e-9) M concentration of the antagonist (pA2= -log([B]/concentration ratio-1); [B] =concentration of the antagonist).; format: functional; conditions: read-out: pA2 (converted); how it was run: as §1
[6] = biological target: Serotonin 3 (5-HT3) receptor (Homo sapiens) (UniProt P46098+A5X5Y0+O95264+Q70Z44+Q8WXA8); conditions: Cavia porcellus; Ileum

Chain of 5-hydroxytryptamine receptor 4 (Q62758 whole entry): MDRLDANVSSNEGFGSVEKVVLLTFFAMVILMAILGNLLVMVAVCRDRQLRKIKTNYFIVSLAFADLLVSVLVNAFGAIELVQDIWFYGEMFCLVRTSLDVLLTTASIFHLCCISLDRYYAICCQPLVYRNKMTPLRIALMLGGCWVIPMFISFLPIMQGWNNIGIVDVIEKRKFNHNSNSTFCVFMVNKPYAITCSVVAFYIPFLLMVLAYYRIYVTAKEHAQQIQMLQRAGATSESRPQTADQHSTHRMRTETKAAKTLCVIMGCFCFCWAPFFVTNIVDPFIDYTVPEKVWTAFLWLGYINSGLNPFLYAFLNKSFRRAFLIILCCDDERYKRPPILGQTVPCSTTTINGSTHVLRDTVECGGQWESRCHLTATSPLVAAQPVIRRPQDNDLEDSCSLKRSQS

Row | SMILES | Ki [1] [nM] | Ki [3] [nM] | further results
1 | CN1C2CCC1CC(OC(=O)c1cccc3[nH]cnc13)C2 (stereo in doubt; 24) | > 10000 | – | Ki [2]: > 1000 nM
2 | CCC1CCN(C)C[C@H]1NC(=O)c1cccc2[nH]cnc12 (stereo not given in full) | > 1000 | 2.6 | Kb (Cavia porcellus [4]): 0.251 nM
3 | Cc1nccn1CC1CCc2c(c3ccccc3n2C)C1=O (stereo not given) [ONDANSETRON] | – | – | Kb (Cavia porcellus [5]): 0.126 nM; ED50 [6]: 43000 nM
4 | CN1C2CCCC1CC(NC(=O)c1nn(C)c3ccccc13)C2 (stereo not given) [GRANISETRON] | > 1000 | – | –
5 | CN1C2CCCC1CC(NC(=O)c1cccc3[nH]cnc13)C2 (stereo not given) | > 10000 | 230 | –
6 | CN1C2CCC1CC(OC(=O)c1cc(Cl)cc3[nH]cnc13)C2 (stereo not given) | 356 | 61.2 | –
7 | Nc1ccc(C(=O)NC2CN3CCC2CC3)c2[nH]cnc12 (stereo not given) | 779 | 2.4 | –
8 | O=C(NC1CN2CCC1CC2)c1cc(Br)c([N+](=O)[O-])c2nc[nH]c12 (stereo not given) | > 10000 | 8.8 | –
9 | CN1C2CCCC1CC(OC(=O)c1cccc3nc[nH]c13)C2 (stereo not given) | – | – | Ki [2]: 678 nM
10 | O=C(NC1CN2CCC1CC2)c1cc(Cl)c([N+](=O)[O-])c2nc[nH]c12 (stereo not given) | > 1000 | 5.2 | –
11 | CN1C2CCCC1CC(OC(=O)c1cc(Cl)cc3[nH]cnc13)C2 (stereo not given) | – | 88.7 | –
12 | CN1C2CCC1CC(OC(=O)c1cccc3[nH]cnc13)C2 (stereo in doubt; 23) | > 10000 | – | Ki [2]: > 1000 nM
13 | O=C(N[C@@H]1CN2CCC1CC2)c1cc(Br)cc2nc[nH]c12 | 38.3 | 0.28 | –
14 | O=C(N[C@H]1CN2CCC1CC2)c1cc(Br)cc2nc[nH]c12 | 270 | 3.4 | –
15 | CN1C2CCC1CC(NC(=O)c1cccc3[nH]cnc13)C2 (stereo not given) | > 10000 | 118 | –
16 | O=C(N[C@@H]1CN2CCC1CC2)c1cc(Cl)c([N+](=O)[O-])c2nc[nH]c12 | > 1000 | 1.7 | Kb (Cavia porcellus [4]): 0.794 nM; ED50 [6]: 68000 nM
17 | O=C(NC1CN2CCC1CC2)c1cc(Br)cc2nc[nH]c12 (stereo not given) | 168 | 0.29 | –
18 | O=C(N[C@H]1CN2CCC1CC2)c1cc(Cl)cc2nc[nH]c12 | 205 | 0.76 | –
19 | Nc1c(Cl)cc(C(=O)NC2CN3CCC2CC3)c2[nH]cnc12 (stereo not given) | 187 | 0.24 | –
20 | O=C(N[C@@H]1CN2CCC1CC2)c1cc(Cl)cc2nc[nH]c12 | > 10000 | 0.13 | Kb (Cavia porcellus [4]): 0.126 nM; ED50 [6]: 17000 nM
21 | CN1C2CCCC1CC(NC(=O)c1cc(Cl)cc3nc[nH]c13)C2 (stereo not given) | > 1000 | 83 | –
22 | Nc1c(Br)cc(C(=O)NC2CN3CCC2CC3)c2[nH]cnc12 (stereo not given) | 227 | 0.42 | –
23 | CCC1CCN(C)C[C@@H]1NC(=O)c1cccc2nc[nH]c12 (stereo not given in full) | > 10000 | 38.3 | –
24 | CN1C2CCC1CC(NC(=O)c1cc(Cl)cc3nc[nH]c13)C2 (stereo not given) | 319 | 16.6 | –

From ChEMBL document CHEMBL1132491, “Benzimidazole derivatives. 2. Synthesis and structure-activity relationships of new azabicyclic benzimidazole-4-carboxylic acid derivatives with affinity for serotoninergic 5-HT(3) receptors” (J Med Chem, 1999)
